Test [1] relates to HeLa. The test can be described thus: Antiproliferative activity against human HeLa cells after 72 hrs by MTT assay. It counts as functional, cell-based. The following applies: Homo sapiens, HeLa, 72 h. In outline: (§1)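 Cells kept in RPMI-1640 with 10% FBS at 37 °C, 5% CO2. Seeded at 5×10^3 cells/well and grown 24 h, then exposed 72 h at 37 °C to five concentrations (0.01, 0.1, 1, 10, 100 μM) in medium. MTT added for 4 h, formazan dissolved in DMSO, absorbance read at 490 nm. IC50 taken from a log plot of percent of control vs concentration; means ± SD of triplicate experiments.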

The test system of another test is A549. The test can be described thus: Antiproliferative activity against human A549 cells after 72 hrs by MTT assay. It counts as functional, cell-based. The following applies: Homo sapiens, A549, 72 h. In outline:
as §1

The subject of a further test is HepG2. The test can be described thus: Antiproliferative activity against human HepG2 cells after 72 hrs by MTT assay. Format: functional, cell-based. The note with it: Homo sapiens, HepG2, 72 h. In outline: as §1
The next test concerns LoVo. The test can be described thus: Antiproliferative activity against human LoVo cells after 72 hrs by MTT assay. The following applies: Homo sapiens, LoVo, 72 h. Format: functional, cell-based. The method in brief:
as §1

The next test deals with HCT-116. The test can be described thus: Antiproliferative activity against human HCT116 cells after 72 hrs by MTT assay. It counts as functional, cell-based. The following applies: Homo sapiens, HCT-116, 72 h. The method in brief: as §1
The target in another test is T1, Aurora kinase A (Homo sapiens, UniProt O14965).
T1 sequence (O14965 whole entry): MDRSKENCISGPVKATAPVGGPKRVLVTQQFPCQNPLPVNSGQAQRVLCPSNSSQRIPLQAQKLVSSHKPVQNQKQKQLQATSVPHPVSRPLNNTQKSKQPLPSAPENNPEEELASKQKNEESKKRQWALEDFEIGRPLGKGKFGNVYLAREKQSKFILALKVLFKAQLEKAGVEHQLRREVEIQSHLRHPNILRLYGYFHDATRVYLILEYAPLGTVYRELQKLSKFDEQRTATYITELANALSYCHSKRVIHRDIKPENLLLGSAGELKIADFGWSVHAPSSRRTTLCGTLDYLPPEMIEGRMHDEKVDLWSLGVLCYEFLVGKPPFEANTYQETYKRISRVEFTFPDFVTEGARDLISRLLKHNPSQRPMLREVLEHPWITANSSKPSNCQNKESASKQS
The test can be described thus: Inhibition of Aurora A (unknown origin) using kemptide as substrate after 30 mins by kinase-Glo luminescence method. The method in brief: (§2)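 Luminescent kinase assay. Reaction buffer: 40 mM Tris pH 7.4, 10 mM MgCl2, 1 mM DTT, 0.1 mg/ml BSA, 10 μM ATP, 0.2 μg/ml kinase, 100 μM Kemptide. Compounds tested at 0.1, 1, 10, 100 and 1000 nM (diluted in PBS). Reactions ran 30 min at 37 °C, signal read by Kinase-Glo luminescence, IC50 fitted from the curves.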

Test [2] concerns the target T2, Aurora kinase B (Homo sapiens, UniProt Q96GD4). The test can be described thus: Inhibition of Aurora B (unknown origin) using kemptide as substrate after 30 mins by kinase-Glo luminescence method. In outline: as §2
Test [3] has as its target T3, Aurora kinase A (Homo sapiens) (UniProt O14965).
T3 sequence (whole entry): T1 sequence (O14965 whole entry)
The test can be described thus: Inhibition of Aurora A phosphorylation at Thr288 residue in human HeLa cells after 6 hrs by Western blot method. It counts as cell-based. The method in brief:
(§3)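 HeLa cells treated 6 h at 0, 0.5, 2.5 or 5.0 μM. Lysates (20–30 μg) resolved on 12% SDS-PAGE and blotted to PVDF. Probed overnight at 4 °C with antibodies to phospho-AurA Thr288, phospho-AurB Thr232 and total AurA/AurB. β-actin used as loading control. Values are mean ± SD versus control.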

The target of test [4] is T2, Aurora kinase B. The test can be described thus: Inhibition of Aurora B phosphorylation at Thr232 residue in human HeLa cells after 6 hrs by Western blot method. Format: cell-based. In outline: as §3
For test [5], the target named is T3, Aurora kinase A (Homo sapiens). The test can be described thus: Inhibition of Aurora A phosphorylation at Thr288 residue in human HeLa cells at 5 uM after 6 hrs by Western blot method. Format: cell-based. The method in brief:
as §3

For test [6], the target named is T2, Aurora kinase B. The test can be described thus: Inhibition of Aurora B phosphorylation at Thr232 residue in human HeLa cells at 5 uM after 6 hrs by Western blot method. It counts as cell-based. The method in brief: as §3
Test [7] has as its system HeLa. The test can be described thus: Cell cycle arrest in human HeLa cells assessed as accumulation at G1 phase at 0.5 uM after 24 hrs by propidium iodide staining based FACS analysis (reference value: 65.66%). Format: functional. In outline: (§4)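 HeLa cells exposed 24 h to 0, 0.5, 2.0 or 5.0 μM. (1–5)×10^5 cells harvested, washed twice in PBS, fixed overnight or longer in 75% ice-cold ethanol, then washed three times in PBS. DNA stained 15 min in darkness with 1% Triton X-100, 0.01% RNase, 0.05% PI. Phase distribution measured by flow cytometry.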

In test [8] the test system is HeLa. The test can be described thus: Cell cycle arrest in human HeLa cells assessed as accumulation at G2/M phase at 0.5 uM after 24 hrs by propidium iodide staining based FACS analysis (reference value: 9.63%). It counts as functional. The method in brief:
as §4

Test [9] has as its system HeLa. The test can be described thus: Cell cycle arrest in human HeLa cells assessed as accumulation at S phase at 0.5 uM after 24 hrs by propidium iodide staining based FACS analysis (reference value: 24.72%). It counts as functional. The method in brief: as §4
Test [10] deals with HeLa. The test can be described thus: Cell cycle arrest in human HeLa cells assessed as accumulation at G1 phase at 2 uM after 24 hrs by propidium iodide staining based FACS analysis (reference value: 65.66%). Format: functional. The method in brief:
as §4

The test system of test [11] is HeLa. The test can be described thus: Cell cycle arrest in human HeLa cells assessed as accumulation at G2/M phase at 2 uM after 24 hrs by propidium iodide staining based FACS analysis (reference value: 9.63%). Format: functional. In outline:
as §4

Test [12] has as its system HeLa. The test can be described thus: Cell cycle arrest in human HeLa cells assessed as accumulation at S phase at 2 uM after 24 hrs by propidium iodide staining based FACS analysis (reference value: 24.72%). It counts as functional. The method in brief:
as §4

Test [13] concerns HeLa. The test can be described thus: Cell cycle arrest in human HeLa cells assessed as accumulation at G1 phase at 5 uM after 24 hrs by propidium iodide staining based FACS analysis (reference value: 65.66%). It counts as functional.
Test [14] has as its system HeLa. The test can be described thus: Cell cycle arrest in human HeLa cells assessed as accumulation at G2/M phase at 5 uM after 24 hrs by propidium iodide staining based FACS analysis (reference value: 9.63%). It counts as functional.
For test [15], the system named is HeLa. The test can be described thus: Cell cycle arrest in human HeLa cells assessed as accumulation at S phase at 5 uM after 24 hrs by propidium iodide staining based FACS analysis (reference value: 24.72%). Format: functional.
Test [16] deals with HeLa. The test can be described thus: Cell cycle arrest in human HeLa cells assessed as accumulation at G2/M phase after 24 hrs by propidium iodide staining based FACS analysis. Format: functional. The method in brief: as §4
Test [17] has as its system HeLa. The test can be described thus: Downregulation of Cyclin-B1 protein level in human HeLa cells after 24 hrs by Western blot method. It counts as functional, cell-based. In outline: (§5)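 HeLa cells treated 24 h at 0, 0.5, 2.0 or 5.0 μM, or with VX-680 at 5.0 μM. Lysed in Tris-HCl pH 7.5/NP-40/SDS buffer with protease inhibitors, 20–30 μg protein run on 12% SDS-PAGE, transferred to PVDF, probed overnight at 4 °C with anti-cyclinB1 and anti-cdc2. β-actin served as loading control. Values are mean ± SD.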

Test [18] has as its system HeLa. The test can be described thus: Downregulation of Cdc2 protein level in human HeLa cells after 24 hrs by Western blot method. Format: functional, cell-based. The method in brief:
as §5

The source made the active and inactive calls. The rule behind the calls is not given here.

The values below come from ChEMBL document CHEMBL4219251, “Synthesis and biological evaluation of 2,4-disubstituted phthalazinones as Aurora kinase inhibitors” (Bioorg Med Chem, 2018).

T2 sequence (Q96GD4 whole entry): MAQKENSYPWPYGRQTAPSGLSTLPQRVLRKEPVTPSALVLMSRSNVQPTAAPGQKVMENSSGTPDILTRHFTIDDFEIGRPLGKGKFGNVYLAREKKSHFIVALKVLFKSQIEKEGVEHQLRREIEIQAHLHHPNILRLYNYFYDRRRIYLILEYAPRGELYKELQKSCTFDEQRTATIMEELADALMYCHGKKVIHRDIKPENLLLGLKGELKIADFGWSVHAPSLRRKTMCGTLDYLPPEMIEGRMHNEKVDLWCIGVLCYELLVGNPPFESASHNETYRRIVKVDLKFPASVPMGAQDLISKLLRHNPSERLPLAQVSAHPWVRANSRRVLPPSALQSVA

Consider `Cn1cc(-c2nn(Cc3ccc(C(=O)NC4CCCCC4)cc3)c(=O)c3ccccc23)cn1`, for which the IC50 in the test with HeLa [1] amounted to 2200 nM; with A549 it was 3300 nM; in the test on HepG2, 4600 nM; in the test with LoVo, 2600 nM; in the test on HCT-116 it was 3800 nM; on Aurora kinase A it was 118 nM. This compound had an IC50 on Aurora kinase B [2] of 80 nM. Moreover, the inhibition result (in test [3]; at Aurora kinase B [4]) was “Dose-dependent effect” in each case. Also, the inhibition entry (in [5]; at Aurora kinase B [6]) was “Active” throughout. For the same compound, the Activity in the test with HeLa [7] was 34.87%; with HeLa [8] it was 34.66%; with HeLa [9], 30.47%; in the test with HeLa [10], 5.98%; in the test with HeLa [11] it was 81.19%; with HeLa [12], 12.83%. The Activity with HeLa [13] is 7.34%; in the test with HeLa [14], 87.17%; in the test on HeLa [15] it was 5.48%; in the test with HeLa [16], “Dose-dependent effect”; with HeLa [17], “Dose-dependent effect”; with HeLa [18], “Dose-dependent effect”.
